# Assay results taken from ChEMBL document CHEMBL1147223, “Saponins from Cussonia bancoensis and their inhibitory effects on nitric oxide production” (J Nat Prod, 2003).
# Key:
# [1] = test system: RAW264.7; experiment: Inhibition of LPS-induced nitric oxide production in mouse RAW264.7 cells by Griess method; format: functional, cell-based
# How it was run: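 RAW 264.7 murine macrophages were grown in DMEM with 10% FBS, penicillin and streptomycin at 37 °C under 5% CO2, then stimulated with LPS for 24 h. Nitrite in the medium was measured by Griess reaction (sulfanilamide/naphthylethylenediamine, 10 min at room temperature, A550) against a NaNO2 standard curve. IC50 is the concentration giving a 50% decrease in NO; values are the mean of four independent experiments.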
# [2] = test system: RAW264.7; experiment: Cytotoxicity against LPS-stimulated mouse RAW264.7 cells by Griess method; format: cell-based
Structure (SMILES),IC50 [1] [µM],IC50 [2] [µM]
C[C@H]1[C@H](C)CC[C@]2(C(=O)O)CC[C@]3(C)C(=CC[C@@H]4[C@@]5(C)CC[C@H](O[C@@H]6O[C@H](CO)[C@@H](O)[C@H](O)[C@H]6O)[C@@](C)(CO)[C@@H]5CC[C@]43C)[C@H]12,22.1,126
C[C@H]1[C@H](C)CC[C@]2(C(=O)O)CC[C@]3(C)C(=CC[C@@H]4[C@@]5(C)CC[C@H](O[C@@H]6OC[C@H](O)[C@H](O)[C@H]6O)[C@@](C)(CO)[C@@H]5CC[C@]43C)[C@H]12,47.9,124
C[C@H]1[C@H](C)CC[C@]2(C(=O)O)CC[C@]3(C)C(=CC[C@@H]4[C@@]5(C)CC[C@H](O)[C@@](C)(CO)[C@@H]5CC[C@]43C)[C@H]12,2.6,11

# Continued by falling IC50 [1], values first:
IC50 [1] [µM],Structure (SMILES),IC50 [2] [µM]
46.9,C[C@H]1[C@H](C)CC[C@]2(C(=O)O)CC[C@]3(C)C(=CC[C@@H]4[C@@]5(C)CC[C@H](O)C(C)(C)[C@@H]5CC[C@]43C)[C@H]12 [URSOLIC ACID],58.5
18.6,CC(=N)NCCCC[C@H](N)C(=O)O [L-NIL],> 200
